Test results published in ChEMBL document CHEMBL1148770, “Conformation-activity relationship of neuropeptide S and some structural mutants: helicity affects their interaction with the receptor” (J Med Chem, 2007).
Square brackets hold non-standard residues; d marks the D form. Peptide text beside a SMILES is read from it. Aib = CC(C)(N)C(=O)O

How the values were obtained:
[1] = target: T1, Neuropeptide S receptor (Mus musculus) (UniProt Q8BZP8); test: Agonist activity at mouse recombinant NPSR expressed in HEK293 cells assessed as calcium mobilization relative to baseline; assay type: functional, cell-based
T1 sequence (whole entry): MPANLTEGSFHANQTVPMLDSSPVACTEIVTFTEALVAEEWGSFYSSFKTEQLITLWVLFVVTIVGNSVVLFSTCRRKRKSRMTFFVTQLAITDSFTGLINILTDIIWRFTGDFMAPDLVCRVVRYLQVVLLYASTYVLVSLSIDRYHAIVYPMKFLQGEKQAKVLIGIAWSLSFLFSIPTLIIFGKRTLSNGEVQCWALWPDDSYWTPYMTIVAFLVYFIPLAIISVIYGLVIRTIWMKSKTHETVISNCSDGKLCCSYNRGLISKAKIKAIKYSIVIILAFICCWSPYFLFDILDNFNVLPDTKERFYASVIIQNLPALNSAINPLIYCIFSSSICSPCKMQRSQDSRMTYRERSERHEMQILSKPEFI
Summary of the method: (§1)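 HEK293 cells stably expressing mouse NPSR, grown in DMEM/10% FBS/2 mM glutamine/hygromycin at 37 °C, 5% CO2. Seeded 50,000 cells/well on poly-D-lysine; next day loaded 30 min at 37 °C with 3 µM Fluo-4 AM, 2.5 mM probenecid, 0.01% pluronic acid. Read in HBSS/20 mM HEPES/probenecid/Brilliant Black at ≈22 °C on FlexStation; peak fluorescence change as % baseline; logistic fit; ≥4 experiments in duplicate.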

Neuropeptide S receptor = target: T2, Neuropeptide S receptor (Mus musculus, UniProt Q8BZP8); test: Agonist activity at mouse recombinant NPSR expressed in HEK293 cells assessed as calcium mobilization; assay type: functional, cell-based; summary of the method: as §1
T2 sequence (Q8BZP8 whole entry): T1 sequence (whole entry)

Structure (SMILES) | Emax [1] | EC50 (Neuropeptide S receptor)
CSCC[C@H](NC(=O)CNC(=O)[C@@H](NC(=O)CNC(=O)[C@@H](NC(=O)[C@@H](C)NC(=O)[C@H](CC(N)=O)NC(=O)[C@H](CCCNC(=N)N)NC(=O)[C@H](Cc1ccccc1)NC(=O)[C@@H](N)CO)C(C)C)[C@@H](C)O)C(=O)N[C@@H](CCCCN)C(=O)N[C@@H](CCCCN)C(=O)N[C@H](C(=O)N[C@@H](CO)C(=O)N[C@@H](Cc1ccccc1)C(=O)N[C@@H](CCC(N)=O)C(=O)N[C@@H](CCCNC(=N)N)C(=O)N[C@@H](C)C(=O)N[C@@H](CCCCN)C(=O)N[C@@H](CO)C(=O)O)[C@@H](C)O (H-SFRN[dA]VGTGMKKTSFQRAKS-OH) | 90% | 28.2 nM
CSCC[C@H](NC(=O)[C@@H](C)NC(=O)[C@@H](NC(=O)CNC(=O)[C@@H](NC(=O)CNC(=O)[C@H](CC(N)=O)NC(=O)[C@H](CCCNC(=N)N)NC(=O)[C@H](Cc1ccccc1)NC(=O)[C@@H](N)CO)C(C)C)[C@@H](C)O)C(=O)N[C@@H](CCCCN)C(=O)N[C@@H](CCCCN)C(=O)N[C@H](C(=O)N[C@@H](CO)C(=O)N[C@@H](Cc1ccccc1)C(=O)N[C@@H](CCC(N)=O)C(=O)N[C@@H](CCCNC(=N)N)C(=O)N[C@@H](C)C(=O)N[C@@H](CCCCN)C(=O)N[C@@H](CO)C(=O)O)[C@@H](C)O | 172% | 21.4 nM
CSCC[C@H](NC(=O)CNC(=O)[C@@H](NC(=O)[C@@H](C)NC(=O)[C@@H](NC(=O)CNC(=O)[C@H](CC(N)=O)NC(=O)[C@H](CCCNC(=N)N)NC(=O)[C@H](Cc1ccccc1)NC(=O)[C@@H](N)CO)C(C)C)[C@@H](C)O)C(=O)N[C@@H](CCCCN)C(=O)N[C@@H](CCCCN)C(=O)N[C@H](C(=O)N[C@@H](CO)C(=O)N[C@@H](Cc1ccccc1)C(=O)N[C@@H](CCC(N)=O)C(=O)N[C@@H](CCCNC(=N)N)C(=O)N[C@@H](C)C(=O)N[C@@H](CCCCN)C(=O)N[C@@H](CO)C(=O)O)[C@@H](C)O | 164% | 23.4 nM
CSCC[C@H](NC(=O)CNC(=O)[C@@H](NC(=O)CNC(=O)[C@@H](NC(=O)CNC(=O)[C@H](CC(N)=O)NC(=O)[C@H](CCCNC(=N)N)NC(=O)[C@H](Cc1ccccc1)NC(=O)[C@@H](N)CO)C(C)C)[C@@H](C)O)C(=O)N[C@@H](CCCCN)C(=O)N[C@@H](CCCCN)C(=O)N[C@@H](C)C(=O)N[C@@H](CO)C(=O)N[C@@H](Cc1ccccc1)C(=O)N[C@@H](CCC(N)=O)C(=O)N[C@@H](CCCNC(=N)N)C(=O)N[C@@H](C)C(=O)N[C@@H](CCCCN)C(=O)N[C@@H](CO)C(=O)O (H-SFRNGVGTGMKKASFQRAKS-OH) | 172% | 19.1 nM
CSCC[C@H](NC(=O)CNC(=O)[C@@H](NC(=O)CNC(=O)[C@@H](NC(=O)CNC(=O)[C@@H]1CCCN1C(=O)[C@H](CCCNC(=N)N)NC(=O)[C@H](Cc1ccccc1)NC(=O)[C@@H](N)CO)C(C)C)[C@@H](C)O)C(=O)N[C@@H](CCCCN)C(=O)N[C@@H](CCCCN)C(=O)N[C@H](C(=O)N[C@@H](CO)C(=O)N[C@@H](Cc1ccccc1)C(=O)N[C@@H](CCC(N)=O)C(=O)N[C@@H](CCCNC(=N)N)C(=O)N[C@@H](C)C(=O)N[C@@H](CCCCN)C(=O)N[C@@H](CO)C(=O)O)[C@@H](C)O (H-SFRPGVGTGMKKTSFQRAKS-OH) | – | 158 nM
CSCC[C@H](NC(=O)CNC(=O)[C@@H](NC(=O)CNC(=O)[C@@H](NC(=O)CNC(=O)[C@H](CC(N)=O)NC(=O)[C@H](CCCNC(=N)N)NC(=O)[C@H](Cc1ccccc1)NC(=O)[C@H](C)N)C(C)C)[C@@H](C)O)C(=O)N[C@@H](CCCCN)C(=O)N[C@@H](CCCCN)C(=O)N[C@H](C(=O)N[C@@H](CO)C(=O)N[C@@H](Cc1ccccc1)C(=O)N[C@@H](CCC(N)=O)C(=O)N[C@@H](CCCNC(=N)N)C(=O)N[C@@H](C)C(=O)N[C@@H](CCCCN)C(=O)N[C@@H](CO)C(=O)O)[C@@H](C)O (H-AFRNGVGTGMKKTSFQRAKS-OH) | 182% | 26.3 nM
CSCC[C@H](NC(=O)CNC(=O)[C@@H](NC(=O)CNC(=O)[C@@H](NC(=O)CNC(=O)[C@H](CC(N)=O)NC(=O)[C@H](CCCNC(=N)N)NC(=O)[C@H](Cc1ccccc1)NC(=O)C(C)(C)N)C(C)C)[C@@H](C)O)C(=O)N[C@@H](CCCCN)C(=O)N[C@@H](CCCCN)C(=O)N[C@H](C(=O)N[C@@H](CO)C(=O)N[C@@H](Cc1ccccc1)C(=O)N[C@@H](CCC(N)=O)C(=O)N[C@@H](CCCNC(=N)N)C(=O)N[C@@H](C)C(=O)N[C@@H](CCCCN)C(=O)N[C@@H](CO)C(=O)O)[C@@H](C)O (H-[Aib]FRNGVGTGMKKTSFQRAKS-OH) | 184% | 6.76 nM
CSCC[C@H](NC(=O)CNC(=O)[C@@H](NC(=O)CNC(=O)[C@@H](NC(=O)[C@H](C)NC(=O)[C@H](CC(N)=O)NC(=O)[C@H](CCCNC(=N)N)NC(=O)[C@H](Cc1ccccc1)NC(=O)[C@@H](N)CO)C(C)C)[C@@H](C)O)C(=O)N[C@@H](CCCCN)C(=O)N[C@@H](CCCCN)C(=O)N[C@H](C(=O)N[C@@H](CO)C(=O)N[C@@H](Cc1ccccc1)C(=O)N[C@@H](CCC(N)=O)C(=O)N[C@@H](CCCNC(=N)N)C(=O)N[C@@H](C)C(=O)N[C@@H](CCCCN)C(=O)N[C@@H](CO)C(=O)O)[C@@H](C)O (H-SFRNAVGTGMKKTSFQRAKS-OH) | 178% | 24.5 nM
CSCC[C@H](NC(=O)[C@H](C)NC(=O)[C@@H](NC(=O)[C@H](C)NC(=O)[C@@H](NC(=O)CNC(=O)[C@H](CC(N)=O)NC(=O)[C@H](CCCNC(=N)N)NC(=O)[C@H](Cc1ccccc1)NC(=O)[C@@H](N)CO)C(C)C)[C@@H](C)O)C(=O)N[C@@H](CCCCN)C(=O)N[C@@H](CCCCN)C(=O)N[C@@H](C)C(=O)N[C@@H](CO)C(=O)N[C@@H](Cc1ccccc1)C(=O)N[C@@H](CCC(N)=O)C(=O)N[C@@H](CCCNC(=N)N)C(=O)N[C@@H](C)C(=O)N[C@@H](CCCCN)C(=O)N[C@@H](CO)C(=O)O (H-SFRNGVATAMKKASFQRAKS-OH) | 69% | –
CSCC[C@H](NC(=O)CNC(=O)[C@@H](NC(=O)[C@H](C)NC(=O)[C@@H](NC(=O)CNC(=O)[C@H](CC(N)=O)NC(=O)[C@H](CCCNC(=N)N)NC(=O)[C@H](Cc1ccccc1)NC(=O)[C@@H](N)CO)C(C)C)[C@@H](C)O)C(=O)N[C@@H](CCCCN)C(=O)N[C@@H](CCCCN)C(=O)N[C@H](C(=O)N[C@@H](CO)C(=O)N[C@@H](Cc1ccccc1)C(=O)N[C@@H](CCC(N)=O)C(=O)N[C@@H](CCCNC(=N)N)C(=O)N[C@@H](C)C(=O)N[C@@H](CCCCN)C(=O)N[C@@H](CO)C(=O)O)[C@@H](C)O | 129% | –

The next lines start with the values.

Emax [1] | EC50 (Neuropeptide S receptor) | Structure (SMILES)
14% | – | CSCC[C@H](NC(=O)CNC(=O)[C@@H](NC(=O)C(C)(C)NC(=O)[C@@H](NC(=O)CNC(=O)[C@H](CC(N)=O)NC(=O)[C@H](CCCNC(=N)N)NC(=O)[C@H](Cc1ccccc1)NC(=O)[C@@H](N)CO)C(C)C)[C@@H](C)O)C(=O)N[C@@H](CCCCN)C(=O)N[C@@H](CCCCN)C(=O)N[C@H](C(=O)N[C@@H](CO)C(=O)N[C@@H](Cc1ccccc1)C(=O)N[C@@H](CCC(N)=O)C(=O)N[C@@H](CCCNC(=N)N)C(=O)N[C@@H](C)C(=O)N[C@@H](CCCCN)C(=O)N[C@@H](CO)C(=O)O)[C@@H](C)O (H-SFRNGV[Aib]TGMKKTSFQRAKS-OH)
175% | 9.12 nM | CSCC[C@H](NC(=O)CNC(=O)[C@@H](NC(=O)CNC(=O)[C@@H](NC(=O)CNC(=O)[C@H](CC(N)=O)NC(=O)[C@H](CCCNC(=N)N)NC(=O)[C@H](Cc1ccccc1)NC(=O)[C@@H](N)CO)C(C)C)[C@@H](C)O)C(=O)N[C@@H](CCCCN)C(=O)N[C@@H](CCCCN)C(=O)N[C@H](C(=O)N[C@@H](CO)C(=O)N[C@@H](Cc1ccccc1)C(=O)N[C@@H](CCC(N)=O)C(=O)N[C@@H](CCCNC(=N)N)C(=O)N[C@@H](C)C(=O)N[C@@H](CCCCN)C(=O)N[C@@H](CO)C(=O)O)[C@@H](C)O [NEUROPEPTIDE S] (H-SFRNGVGTGMKKTSFQRAKS-OH)
164% | 23.4 nM | CSCC[C@H](NC(=O)[C@H](C)NC(=O)[C@@H](NC(=O)CNC(=O)[C@@H](NC(=O)CNC(=O)[C@H](CC(N)=O)NC(=O)[C@H](CCCNC(=N)N)NC(=O)[C@H](Cc1ccccc1)NC(=O)[C@@H](N)CO)C(C)C)[C@@H](C)O)C(=O)N[C@@H](CCCCN)C(=O)N[C@@H](CCCCN)C(=O)N[C@H](C(=O)N[C@@H](CO)C(=O)N[C@@H](Cc1ccccc1)C(=O)N[C@@H](CCC(N)=O)C(=O)N[C@@H](CCCNC(=N)N)C(=O)N[C@@H](C)C(=O)N[C@@H](CCCCN)C(=O)N[C@@H](CO)C(=O)O)[C@@H](C)O
191% | 15.1 nM | CSCC[C@H](NC(=O)[C@H](C)NC(=O)[C@@H](NC(=O)CNC(=O)[C@@H](NC(=O)CNC(=O)[C@H](CC(N)=O)NC(=O)[C@H](CCCNC(=N)N)NC(=O)[C@H](Cc1ccccc1)NC(=O)[C@@H](N)CO)C(C)C)[C@@H](C)O)C(=O)N[C@@H](CCCCN)C(=O)N[C@@H](CCCCN)C(=O)N[C@@H](C)C(=O)N[C@@H](CO)C(=O)N[C@@H](Cc1ccccc1)C(=O)N[C@@H](CCC(N)=O)C(=O)N[C@@H](CCCNC(=N)N)C(=O)N[C@@H](C)C(=O)N[C@@H](CCCCN)C(=O)N[C@@H](CO)C(=O)O (H-SFRNGVGTAMKKASFQRAKS-OH)
